In ChEMBL document CHEMBL2331170, “Synthesis and biological evaluation of novel pyranochalcone derivatives as a new class of microtubule stabilizing agents” (Eur J Med Chem, 2013):
Activity calls are given as the source filed them. The calls are words filed in the database; no cut-off is given here.

Assays:
[1] = tested on: HepG2; assay: Cell cycle arrest in human HepG2 cells assessed as accumulation at G2/M phase at 1 uM after 24 hrs by flow cytometry (reference value: 17.07 %); assay type: functional
[2] = tested on: Mus musculus; assay: Toxicity in human HepG2 cells xenografted Balb/C mouse assessed as behaviour changes at 2.5 to 10 mg/kg administered every 2 days for 3 weeks; assay type: organism-based; parameters: dose 2.5-10 mg/kg; settings: in vivo
Outline: (§1)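 Female Balb/C and nude mice (5–6 weeks) carried right-flank HepG2 xenografts (5 × 10⁶ cells). From ~100 mm³ tumor volume they were dosed at 2.5–10 mg/kg every two days for three weeks, six per group, with saline controls. Toxicity signs and mortality were checked daily. Body weight was measured every two days; feeding and behavior were observed.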

[3] = tested on: HepG2; assay: Antitumor activity against human HepG2 cells xenografted in Balb/C mouse assessed as tumor growth inhibition rate at 5 mg/kg administered every 2 days for 3 weeks measured on day 20; assay type: functional; settings: read-out: TGI
Outline: (§2)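 HepG2 cells (5 × 10⁶/mouse) in HBSS implanted in the right flank of 5–6-week-old female Balb/C and athymic nude mice, six per group. Dosing began once tumors reached ~100 mm³: three weeks at 2.5, 5 or 10 mg/kg every two days, or Taxol 5 mg/kg every four days; controls got physiological saline. Tumor volume = π/6 × length × width². T/C (%) = treated/control tumor volume × 100. Inhibition = (1 − treated/control tumor weight) × 100.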

[4] = Cytotoxicity against human ES2 cells by MTT assay; assay type: functional, cell-based; settings: ES-2
[5] = tested on: HepG2; assay: Cell cycle arrest in human HepG2 cells assessed as accumulation at G2/M phase at 0.2 uM after 24 hrs by flow cytometry (reference value: 17.07 %); assay type: functional
[6] = tested on: HepG2; assay: Antitumor activity against human HepG2 cells xenografted in Balb/C mouse assessed as tumor volume T/C ratio at 2.5 mg/kg administered every 2 days for 3 weeks measured on day 20 relative to control
[7] = tested on: SK-HEP1; assay: Cytotoxicity against human SKHEP1 cells by MTT assay; assay type: functional, cell-based
[8] = molecular target: T1, Tubulin (Sus scrofa) (UniProt P02554+P02550); assay: Stabilization of purified pig brain tubulin polymerization at 20 uM measured every 30 seconds by spectrophotometry
T1 sequence (P02550 whole entry, looked up): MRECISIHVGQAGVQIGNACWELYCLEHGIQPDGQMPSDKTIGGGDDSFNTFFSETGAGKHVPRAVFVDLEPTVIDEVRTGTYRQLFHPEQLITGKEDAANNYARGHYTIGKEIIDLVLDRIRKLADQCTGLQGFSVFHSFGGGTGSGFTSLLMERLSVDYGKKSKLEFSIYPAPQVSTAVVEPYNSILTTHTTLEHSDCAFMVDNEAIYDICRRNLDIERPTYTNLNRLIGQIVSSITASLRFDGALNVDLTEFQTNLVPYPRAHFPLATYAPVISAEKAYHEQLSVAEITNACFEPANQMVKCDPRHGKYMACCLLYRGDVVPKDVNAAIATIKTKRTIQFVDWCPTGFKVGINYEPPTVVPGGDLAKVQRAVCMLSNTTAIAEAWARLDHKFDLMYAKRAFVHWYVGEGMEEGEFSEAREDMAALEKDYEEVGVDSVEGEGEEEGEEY
T1 sequence (P02554 whole entry, looked up): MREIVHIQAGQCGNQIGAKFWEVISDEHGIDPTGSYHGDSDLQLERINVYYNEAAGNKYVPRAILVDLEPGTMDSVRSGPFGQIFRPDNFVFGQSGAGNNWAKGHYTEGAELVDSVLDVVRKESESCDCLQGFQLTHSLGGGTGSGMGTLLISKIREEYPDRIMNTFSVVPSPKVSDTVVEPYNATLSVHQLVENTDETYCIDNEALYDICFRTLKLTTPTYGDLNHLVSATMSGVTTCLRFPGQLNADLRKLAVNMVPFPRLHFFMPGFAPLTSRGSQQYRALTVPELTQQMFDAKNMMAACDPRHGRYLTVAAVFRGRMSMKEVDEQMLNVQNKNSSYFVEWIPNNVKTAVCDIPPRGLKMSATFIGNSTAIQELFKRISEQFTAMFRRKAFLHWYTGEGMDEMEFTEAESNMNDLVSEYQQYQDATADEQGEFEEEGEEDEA
Outline: (§3)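 It was pre-incubated 5 min with compound (5, 10, 20 μM), Taxol (5, 20 μM) or DMSO. GTP was added to 1 mM final to start assembly, followed as the rise in absorbance at 340 nm at 37 °C.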

[9] = tested on: Mus musculus; assay: Toxicity in human HepG2 cells xenografted Balb/C mouse assessed as feeding at 2.5 to 10 mg/kg administered every 2 days for 3 weeks; assay type: organism-based; parameters: dose 2.5-10 mg/kg; settings: in vivo; outline: as §1
[10] = tested on: HepG2; assay: Effect on microtubule network in human HepG2 cells assessed as abnormal mitotic spindles at 1 uM after 24 hrs by propidium iodide-FITC-based staining method; assay type: cell-based
Outline: (§4)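 HepG2 cells were treated with 1.0 μM for 24 h. They were washed in PBS, fixed in cold 4% PFA for 10 min and blocked for 1 h in 5% goat serum/0.3% Triton/PBS. Staining used monoclonal anti-α-tubulin overnight at 4 °C, then Alexa Fluor 488 anti-mouse IgG for 30 min at room temperature, with propidium iodide for DNA. Cells were imaged by fluorescence or confocal microscopy.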

[11] = Cytotoxicity against human MCF7/ADR cells by MTT assay; assay type: functional, cell-based; settings: NCI/ADR-RES
[12] = molecular target: T2, Tubulin (Homo sapiens) (UniProt P68371+Q9H4B7+P0DPH7+P68366+Q13509+Q71U36+P04350+Q3ZCM7+P07437+P68363+Q9BQE3+Q6PEY2+Q13885+Q9BVA1+Q9BUF5); assay: Increase in polymerized tubulin level in human HepG2 cells at 0.1 to 0.5 uM after 24 hrs by Western blot analysis; assay type: cell-based
Outline: (§5)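 HepG2 cells were treated at 0.1 or 0.5 μM for 24 h and washed three times in PBS. They were lysed on ice for 30 min in 20 mM Tris-HCl pH 6.8, 1 mM MgCl₂, 2 mM EGTA, 1 mM PMSF, 1 mM orthovanadate, 0.5% NP-40 and protease inhibitor. Tubulin was immunoblotted with α-tubulin antibody and HRP secondary, with chemiluminescent detection.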

[13] = tested on: Mus musculus; assay: Toxicity in human HepG2 cells xenografted Balb/C mouse assessed as weight loss at 2.5 to 10 mg/kg administered every 2 days for 3 weeks; assay type: organism-based; parameters: dose 2.5-10 mg/kg; settings: in vivo; outline: as §1
[14] = tested on: HepG2; assay: Antitumor activity against human HepG2 cells xenografted in Balb/C mouse assessed as tumor growth inhibition rate at 10 mg/kg administered every 2 days for 3 weeks measured on day 20; assay type: functional; settings: read-out: TGI; outline: as §2
[15] = tested on: DU-145; assay: Cytotoxicity against human DU145 cells by MTT assay; assay type: functional, cell-based
[16] = Cytotoxicity against human A2780S cells by MTT assay; assay type: functional, cell-based; settings: A2780
[17] = molecular target: T1, Tubulin (Sus scrofa); assay: Stabilization of purified pig brain tubulin polymerization at 5 uM measured every 30 seconds by spectrophotometry; outline: as §3
[18] = tested on: HCT-8; assay: Cytotoxicity against taxol-resistant human HCT8 cells by MTT assay; assay type: functional, cell-based
[19] = tested on: HepG2; assay: Antitumor activity against human HepG2 cells xenografted in Balb/C mouse assessed as tumor growth inhibition rate compound administered every 2 days for 3 weeks measured on day 20; assay type: functional, cell-based; outline: as §2
[20] = tested on: HepG2; assay: Effect on microtubule network in human HepG2 cells assessed as multiple tubulin bundles without chromosomes aligned at the metaphase plate with more dispersion of the chromosomes at 1 uM after 24 hrs by propidium iodide-FITC-based staining method; assay type: cell-based; outline: as §4
[21] = molecular target: T1, Tubulin (Sus scrofa); assay: Stabilization of purified pig brain tubulin polymerization at 10 uM measured every 30 seconds by spectrophotometry; outline: as §3
[22] = tested on: A-375; assay: Cytotoxicity against human A375 cells by MTT assay; assay type: functional, cell-based
Outline: (§6)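 Log-phase cells were diluted to 40,000–50,000 cells/mL in medium with 10% FBS, 2 mM glutamine and antibiotics (37 °C, 5% CO₂). They were seeded in 96-well plates and treated with a range of doses. MTT was added for 4 h, the formazan was dissolved in DMSO, and absorbance was read at 590 nm.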

[23] = tested on: HepG2; assay: Antitumor activity against human HepG2 cells xenografted in Balb/C mouse assessed as tumor growth inhibition rate at 2.5 mg/kg administered every 2 days for 3 weeks measured on day 20; assay type: functional; settings: read-out: TGI; outline: as §2
[24] = tested on: K562; assay: Cytotoxicity against human K562 cells by MTT assay; assay type: functional, cell-based; outline: as §6
[25] = tested on: HCT-15; assay: Cytotoxicity against human HCT15 cells by MTT assay; assay type: functional, cell-based
[26] = tested on: Bel-7402; assay: Cytotoxicity against human Bel7402 cells by MTT assay; assay type: functional, cell-based
[27] = tested on: SK-OV-3; assay: Cytotoxicity against human SKOV3 cells by MTT assay; assay type: functional, cell-based
[28] = tested on: HT-29; assay: Cytotoxicity against human HT-29 cells by MTT assay; assay type: functional, cell-based
[29] = molecular target: T2, Tubulin (Homo sapiens); assay: Decrease in unassembled tubulin level in human HepG2 cells at 0.1 to 0.5 uM after 24 hrs by Western blot analysis; assay type: cell-based; outline: as §5
[30] = tested on: HepG2; assay: Induction of microtubule polymerization in human HepG2 cells at 1 uM after 24 hrs by propidium iodide-FITC-based staining method
[31] = molecular target: T1, Tubulin (Sus scrofa); assay: Stabilization of purified pig brain tubulin polymerization measured every 30 seconds by spectrophotometry; outline: as §3
[32] = tested on: A2780; assay: Cytotoxicity against taxol-resistant human A2780 cells by MTT assay; assay type: functional, cell-based
[33] = tested on: MCF7; assay: Cytotoxicity against human MCF7 cells by MTT assay; assay type: functional, cell-based
[34] = Cytotoxicity against human LO2 cells by MTT assay; assay type: cell-based; settings: L02; outline: as §6
[35] = tested on: PC-3; assay: Cytotoxicity against human PC3 cells by MTT assay; assay type: functional, cell-based
[36] = Ratio of taxol IC50 to compound IC50 for mouse C26 cells by MTT assay; assay type: functional
[37] = tested on: HepG2; assay: Cell cycle arrest in human HepG2 cells assessed as accumulation at G2/M phase at after 24 hrs by flow cytometry; assay type: functional, cell-based
[38] = tested on: HepG2; assay: Antitumor activity against human HepG2 cells xenografted in Balb/C mouse assessed as tumor volume T/C ratio at 10 mg/kg administered every 2 days for 3 weeks measured on day 20 relative to control
[39] = Cytotoxicity against mouse C26 cells by MTT assay; assay type: functional, cell-based
[40] = tested on: HepG2; assay: Antitumor activity against human HepG2 cells xenografted in Balb/C mouse assessed as tumor volume T/C ratio at 5 mg/kg administered every 2 days for 3 weeks measured on day 20 relative to control
[41] = Cytotoxicity against human H460 cells by MTT assay; assay type: functional, cell-based; settings: NCI-H460
[42] = tested on: HepG2; assay: Cytotoxicity against human HepG2 cells by MTT assay; assay type: functional, cell-based; outline: as §6
[43] = molecular target: T1, Tubulin (Sus scrofa); assay: Induction of purified pig brain tubulin depolymerization at 5 to 20 uM measured every 30 seconds by spectrophotometry; outline: as §3
[44] = tested on: NCI-H358; assay: Cytotoxicity against human NCI-H358 cells by MTT assay; assay type: functional, cell-based
[45] = Cytotoxicity against human SPC-A1 cells by MTT assay; assay type: functional, cell-based; settings: SPCA1

## CCC(=O)Oc1cc(/C=C/C(=O)c2ccc(OC)c3c2OC(C)(C)C=C3)ccc1OC
[1]
  Activity: 76.02%
[2]
  Activity: Non-toxic
[3]
  inhibition in vivo at 5 mg/kg: 57.6%
[4]
  IC50: 0.1 µM
[5]
  Activity: 67.76%
[6]
  T/C at 2.5 mg/kg: 34.9%
[7]
  IC50: 0.32 µM
[8]
  Activity: 32%
[9]
  Activity: Non-toxic
[10]
  Activity: Active
[11]
  IC50: 0.16 µM
[12]
  Activity: Active
[13]
  Activity: Non-toxic
[14]
  inhibition in vivo at 10 mg/kg: 69.7%
[15]
  IC50: 0.19 µM
[16]
  IC50: 0.22 µM
[17]
  Activity: 10%
[18]
  IC50: 1.69 µM
[19]
  TGI: Dose-dependent effect
[20]
  Activity: Active
[21]
  Activity: 16.3%
[22]
  IC50: 0.24 µM
[23]
  inhibition in vivo at 2.5 mg/kg: 54.3%
[24]
  IC50: 0.16 µM
[25]
  IC50: 0.1 µM
[26]
  IC50: 0.4 µM
[27]
  IC50: 0.35 µM
[28]
  IC50: 0.2 µM
[29]
  Activity: Active
[30]
  Activity: Active
[31]
  Activity: Dose-dependent effect
[32]
  IC50: 1.33 µM
[33]
  IC50: 0.19 µM
[34]
  IC50: > 10 µM
[35]
  IC50: 0.09 µM
[36]
  Ratio IC50: 3
[37]
  Activity: Dose-dependent effect
[38]
  T/C at 10 mg/kg: 33.9%
[39]
  IC50: 0.31 µM
[40]
  T/C at 5 mg/kg: 32.4%
[41]
  IC50: 4.05 µM
[42]
  IC50: 0.09 µM
[43]
  Activity: inactive
[44]
  IC50: 0.15 µM
[45]
  IC50: 22.3 µM
